The text below walks through data of PubChem BioAssay AID1263 (The Scripps Research Institute Molecular Screening Center, 2008).

Some of the results follow. Active and inactive are the calls of the source.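 The calls were made as follows: active = triplicate mean inhibition exceeding the hit cutoff computed for the primary STAT1 screen (cut at about 35% in these data); inactive = the rest.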

A short description of this assay: blockers of IFN-gamma STAT1 reporter activity – cell-based, HTS, luciferase reporter, confirmation (AID 1263). The note with it: NIH 3T3 STAT1-luciferase reporter, luminescence, at 5.5 µM, active compounds read high. A digest of the protocol:
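System: NIH 3T3 STAT1-luciferase reporter cells | Reagent: IFN-gamma stimulus, 3.0 ng/mL | Doses: One dose only | Timing: 1 h compound, 4 h IFN-gamma at 37 °C | Measured by: Luciferase luminescence | Evaluation: Percent inhibition, DMSO as 0% and nifuroxazide as 100% | Controls: Nifuroxazide 300 µM high, DMSO low | Replication: Triplicate wells per compound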
For orientation: In a reporter assay the amount or activity of a reporter protein is the signal.
In the case of `CCOC(=O)N1CCN(C(=O)C2CCN(c3ncnc4c3sc3cccc(F)c34)CC2)CC1`, the inhibition – broadly, the percentage by which the read-out fell short of the control – is 41.5% (active).

As to `COc1ccc(C(=O)Nc2ccccc2C(=O)N/N=C/c2ccccc2OC)cc1`, the inhibition is 0.25% (inactive).

In the case of `O=C(CCl)N(Cc1cccc([N+](=O)[O-])c1)c1cccc(Cl)c1`, the inhibition is 33.3% (inactive).

Take `Cc1ccc(C2=Nc3c(ccc4ccccc34)C(c3ccncc3)=NN2)cc1`: the inhibition was 60.4% (active).

In the case of `NS(=O)(=O)c1cccc(NC(=O)CSc2nc3ccccc3n2-c2ccccc2)c1`, the inhibition was 31.4% (inactive).

Take `COc1ccc(C2CC(c3cccs3)=NN2c2nc(C)c(C(C)=O)s2)cc1OC` (stereo not given): the inhibition was 20.8% (inactive).

Consider `CCOC(=O)C(=CNc1cccc(C)n1)C(=O)OCC`, for which the inhibition was 32.5% (inactive).

Consider `CCOC(=O)N1CCN(C(=O)CSc2nnc(-c3c[nH]c4ccccc34)n2CCOC)CC1`, for which the inhibition is 33.9% (inactive).

Regarding `C[C@@H]1C[C@@H]2O[C@H]2/C=C\C=C\C(=O)Cc2c(Cl)c(O)cc(O)c2C(=O)O1`, the inhibition was 61% (active).

For the molecule `COC(=O)C1=CN(Cc2ccc(OC)c(OC)c2)C=C(C(=O)OC)C1c1cccs1`, the inhibition is 38.3% (active).
